Data: ChEMBL document CHEMBL1137301 (J Med Chem, 2006)

Assays:
[1] = target: T1, Melatonin receptor type 1A (Homo sapiens, UniProt P48039); experiment: Intrinsic activity at human MT1 receptor expressed in NIH3T3 cells assessed as stimulation of [35S]GTPgammaS binding relative to MLT; format: functional, cell-based
[2] = target: T2, Melatonin receptor type 1B (Homo sapiens, UniProt P49286); experiment: Displacement of 2-[125I]iodomelatonin from human MT2 receptor expressed in NIH3T3 cells; format: cell-based
T2 sequence (P49286 whole entry): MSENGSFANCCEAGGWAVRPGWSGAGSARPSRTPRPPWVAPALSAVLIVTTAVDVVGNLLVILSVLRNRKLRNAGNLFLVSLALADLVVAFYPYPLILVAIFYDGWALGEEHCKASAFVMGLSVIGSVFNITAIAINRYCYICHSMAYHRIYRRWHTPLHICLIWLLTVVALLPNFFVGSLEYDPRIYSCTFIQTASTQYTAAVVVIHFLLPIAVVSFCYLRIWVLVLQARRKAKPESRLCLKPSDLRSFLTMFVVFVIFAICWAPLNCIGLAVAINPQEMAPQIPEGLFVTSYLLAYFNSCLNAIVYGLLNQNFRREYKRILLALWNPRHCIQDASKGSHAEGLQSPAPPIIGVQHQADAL

[3] = target: T1, Melatonin receptor type 1A; experiment: Displacement of 2-[125I]iodomelatonin from human MT1 receptor expressed in NIH3T3 cells; format: cell-based
[4] = target: T3, Melatonin receptor type 1B (Homo sapiens) (UniProt P49286); experiment: Intrinsic activity at human MT2 receptor expressed in NIH3T3 cells assessed as stimulation of [35S]GTP-gamma-S binding relative to MLT; format: functional, cell-based
T3 sequence (whole entry): T2 sequence (P49286 whole entry)

[5] = target: Melatonin receptor (Homo sapiens) (UniProt P48039+P49286); experiment: Selectivity for human MT2 receptor over MT1 receptor; format: protein assay
Chain of Melatonin receptor (Homo sapiens) (P48039 whole entry, looked up, one chain of several): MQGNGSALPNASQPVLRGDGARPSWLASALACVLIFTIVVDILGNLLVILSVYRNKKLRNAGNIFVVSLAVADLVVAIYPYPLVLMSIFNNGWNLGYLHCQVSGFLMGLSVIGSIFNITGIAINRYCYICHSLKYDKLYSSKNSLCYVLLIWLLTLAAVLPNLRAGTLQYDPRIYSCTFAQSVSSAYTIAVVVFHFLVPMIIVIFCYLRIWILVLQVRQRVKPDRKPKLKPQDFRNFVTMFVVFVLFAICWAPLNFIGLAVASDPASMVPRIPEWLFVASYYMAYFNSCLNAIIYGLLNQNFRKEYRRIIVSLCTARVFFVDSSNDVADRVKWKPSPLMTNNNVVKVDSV
How it was run: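 Incubation was 90 min at 37 °C in 50 mM Tris/HCl, pH 7.4, with nonspecific binding defined by 10 µM MLT. Ki came from IC50 via Cheng-Prusoff, mean of at least three runs in duplicate. The ratio compares MT1 and MT2 Ki.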

[6] = target: T3, Melatonin receptor type 1B (Homo sapiens); experiment: (§1) Activity at human MT2 receptor expressed in NIH3T3 cells assessed as inhibition of MLT-stimulated [35S]GTPgammaS binding; format: functional, cell-based
How it was run: (§2)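 Antagonism was measured in [35S]GTPγS binding on human MT2 NIH3T3 membranes (30 min, 30 °C; GDP 50 µM, NaCl 100 mM, MgCl2 3 mM). MLT concentration-response curves were run alone and with antagonist at 1, 10, 100 and 1000 nM.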

[7] = target: T2, Melatonin receptor type 1B; experiment: as §1; format: functional, cell-based; conditions: read-out: pA2 (converted); how it was run: as §2
[8] = target: T1, Melatonin receptor type 1A; experiment: Activity at human MT1 receptor expressed in NIH3T3 cells assessed as inhibition of MLT-stimulated [35S]GTP-gamma-S binding; format: functional, cell-based; conditions: filed as partial agonist

T1 sequence (P48039 whole entry): as the sequence (P48039 whole entry, looked up, one chain of several) above

| Compound | Intrinsic activity [1] | Ki [2] [nM] | Ki [3] [nM] | Intrinsic activity [4] | Selectivity ratio [5] | Activity ([6]; filed as antagonist) | Kb [7] [nM] | Activity [8] | Activity ([6]; filed as partial agonist) |
| --- | --- | --- | --- | --- | --- | --- | --- | --- | --- |
| O=C(NCC=C(c1ccccc1)c1ccccc1)C1CCC1 | -0.18 | 13.2 | 912 | -0.2 | – | – | – | – | – |
| CCC(=O)NCC(Cc1ccccc1)c1cccc(OC)c1 (configuration not stated) | -0.13 | 191 | 525 | -0.25 | – | – | – | – | – |
| CCC(=O)NCCc1cccc(Cc2ccccc2)c1 | 0.24 | 661 | 389 | 0.48 | – | – | – | – | – |
| CCCC(=O)NCCC(c1ccccc1)c1cccc(OC)c1 (racemic) | 0.21 | 2.63 | 550 | 0.27 | 209 | – | – | – | – |
| COc1cccc(/C(=C/CNC(=O)C2CCC2)c2ccccc2)c1 | 0.29 | 0.525 | 93.3 | 0.13 | 178 | Antagonist | 0.389 | – | – |
| CCC(=O)NCCC(c1ccccc1)c1cccc(OC)c1 (racemic) | 0.31 | 5.01 | 363 | 0.28 | – | – | – | – | – |
| COc1cccc(C(CNC(C)=O)Cc2ccccc2)c1 (configuration not stated) | -0.23 | 204 | 692 | -0.18 | – | – | – | – | – |
| COc1cccc(/C(=C\CNC(=O)C2CCC2)c2ccccc2)c1 | -0.04 | 1.55 | 257 | -0.02 | – | – | – | – | – |
| COc1ccc(Cc2ccccc2)c(CCNC(C)=O)c1 | 0.24 | 6.03 | 69.2 | 0.06 | – | – | – | – | – |
| COc1cccc(C(=CCNC(C)=O)c2cccc(OC)c2)c1 | 0.2 | 0.275 | 58.9 | 0.34 | 214 | – | – | Partial agonist | Partial agonist |
| COc1cccc(C(CCNC(C)=O)c2ccccc2)c1 (racemic) | 0.24 | 5.37 | 2190 | 0.04 | 407 | – | – | – | – |

Continued, values first:

| Intrinsic activity [1] | Ki [2] [nM] | Ki [3] [nM] | Intrinsic activity [4] | Selectivity ratio [5] | Activity ([6]; filed as antagonist) | Kb [7] [nM] | Activity [8] | Activity ([6]; filed as partial agonist) | Compound |
| --- | --- | --- | --- | --- | --- | --- | --- | --- | --- |
| -0.19 | 141 | 4170 | -0.23 | – | – | – | – | – | CC(=O)NCCC(c1ccccc1)c1ccccc1 |
| -0.3 | 417 | 708 | -0.43 | – | – | – | – | – | CC(=O)NCC(Cc1ccccc1)c1ccccc1 (configuration not stated) |
| 0.54 | 0.219 | 2.69 | 0.38 | – | – | – | Partial agonist | Partial agonist | COc1cccc(/C(=C/CNC(C)=O)c2ccccc2)c1 |
| 0.11 | 148 | 1200 | 0.18 | – | – | – | – | – | CC(=O)NC/C(=C\c1ccccc1)c1ccccc1 |
| -0.23 | 525 | 3630 | -0.15 | – | – | – | – | – | CC(=O)NC/C(=C/c1ccccc1)c1ccccc1 |
| 0.45 | 2.51 | 229 | 0.3 | – | – | – | – | – | COc1cccc(/C(=C\CNC(C)=O)c2ccccc2)c1 |
| -0.03 | 11.5 | 513 | 0.19 | – | – | – | – | – | CC(=O)NCC=C(c1ccccc1)c1ccccc1 |
